Inhibition data for three compounds are collected here from ChEMBL document CHEMBL5696442, “Discovery of type II inhibitors of TGFβ-activated kinase 1 (TAK1) and mitogen-activated protein kinase kinase kinase kinase 2 (MAP4K2)” (J Med Chem, 2015).

Each structure is given as a SMILES string. Activity calls are given as the source filed them. The rule behind the calls is not given here.

The target in test [1] is Activin receptor type-2A (Homo sapiens) (UniProt P27037). The test is described as follows: Inhibition of ACVR2A (unknown origin) at 1 uM by Ambit Kinomescan binding assay relative to control.
Chain of Activin receptor type-2A (Homo sapiens) (P27037 whole entry): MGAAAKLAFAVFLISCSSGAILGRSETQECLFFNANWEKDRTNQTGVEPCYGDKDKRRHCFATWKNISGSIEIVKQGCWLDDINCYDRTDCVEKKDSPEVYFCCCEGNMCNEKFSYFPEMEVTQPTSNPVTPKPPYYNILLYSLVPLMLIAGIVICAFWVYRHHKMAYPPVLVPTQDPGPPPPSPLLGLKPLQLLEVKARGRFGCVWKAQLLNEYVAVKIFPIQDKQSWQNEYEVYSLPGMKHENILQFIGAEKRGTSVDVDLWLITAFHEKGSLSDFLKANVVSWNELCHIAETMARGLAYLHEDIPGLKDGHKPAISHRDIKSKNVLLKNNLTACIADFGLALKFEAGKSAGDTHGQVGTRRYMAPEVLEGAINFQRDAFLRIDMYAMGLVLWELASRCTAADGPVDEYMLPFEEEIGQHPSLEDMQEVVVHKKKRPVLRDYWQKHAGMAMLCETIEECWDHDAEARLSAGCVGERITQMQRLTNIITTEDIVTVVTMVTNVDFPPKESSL
Test [2] concerns the target Aurora kinase B (Homo sapiens) (UniProt Q96GD4). The test is described as follows: Inhibition of AURKB (unknown origin) at 1 uM by Ambit Kinomescan binding assay relative to control.
The target of test [3] is Myosin-IIIa (Homo sapiens) (UniProt Q8NEV4). The test is described as follows: Inhibition of MYO3A (unknown origin) at 1 uM by Ambit Kinomescan binding assay relative to control. In a few lines:
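In vitro ATP-site competition binding assay against a panel of over 420 kinases (KinomeScan), with compound tested at 10 or 1 μM.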

Test [4] concerns the target Dual specificity protein kinase CLK4 (Homo sapiens) (UniProt Q9HAZ1). The test is described as follows: Inhibition of CLK4 (unknown origin) at 10 uM by Ambit Kinomescan binding assay.
Test [5] has as its target Serine/threonine-protein kinase 17B (Homo sapiens) (UniProt O94768). The test is described as follows: Inhibition of DRAK2 (unknown origin) at 10 uM by Ambit Kinomescan binding assay.
Test [6] concerns the target Ribosomal protein S6 kinase alpha-2 (Homo sapiens) (UniProt Q15349). The test is described as follows: Inhibition of C-terminal RPS6KA2 kinase domain 2 (unknown origin) at 10 uM by Ambit Kinomescan binding assay.
For test [7], the target named is Dual specificity mitogen-activated protein kinase kinase; MEK1/2 (Homo sapiens) (UniProt P36507+Q02750). The test is described as follows: Inhibition of MAP2K1/2 K2 labeling site in human Huh-7 cells at 10 uM by KiNativ Profiling analysis relative to control. Format: cell-based.
Chain of Dual specificity mitogen-activated protein kinase kinase; MEK1/2 (Homo sapiens) (P36507 whole entry, looked up): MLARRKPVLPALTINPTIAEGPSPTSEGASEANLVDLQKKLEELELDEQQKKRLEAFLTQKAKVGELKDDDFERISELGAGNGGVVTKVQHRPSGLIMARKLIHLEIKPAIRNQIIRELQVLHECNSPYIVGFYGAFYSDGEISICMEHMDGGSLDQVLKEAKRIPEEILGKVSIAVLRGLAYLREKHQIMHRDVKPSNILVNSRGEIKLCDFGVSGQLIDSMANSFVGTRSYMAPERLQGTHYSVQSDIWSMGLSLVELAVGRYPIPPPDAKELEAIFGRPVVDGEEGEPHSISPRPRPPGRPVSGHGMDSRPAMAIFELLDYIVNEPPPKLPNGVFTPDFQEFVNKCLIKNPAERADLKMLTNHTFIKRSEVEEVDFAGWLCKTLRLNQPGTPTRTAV
Chain of Dual specificity mitogen-activated protein kinase kinase; MEK1/2 (Homo sapiens) (Q02750 whole entry, looked up): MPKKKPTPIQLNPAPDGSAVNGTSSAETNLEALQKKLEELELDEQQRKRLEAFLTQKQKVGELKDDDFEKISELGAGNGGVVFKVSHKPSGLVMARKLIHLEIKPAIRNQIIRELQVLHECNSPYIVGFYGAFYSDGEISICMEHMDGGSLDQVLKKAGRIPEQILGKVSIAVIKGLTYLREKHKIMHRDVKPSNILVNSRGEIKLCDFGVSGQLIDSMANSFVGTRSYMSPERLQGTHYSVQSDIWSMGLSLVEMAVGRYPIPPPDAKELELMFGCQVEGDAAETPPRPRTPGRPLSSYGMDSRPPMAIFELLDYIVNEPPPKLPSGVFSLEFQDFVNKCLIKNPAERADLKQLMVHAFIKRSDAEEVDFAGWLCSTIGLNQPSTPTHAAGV
Test [8] deals with Serine/threonine-protein kinase 26 (Homo sapiens) (UniProt Q9P289). The test is described as follows: Inhibition of MST4 ATP labeling site in human Huh-7 cells at 10 uM by KiNativ Profiling analysis relative to control. Format: cell-based.
Chain of Serine/threonine-protein kinase 26 (Homo sapiens) (Q9P289 2-416 limits assumed): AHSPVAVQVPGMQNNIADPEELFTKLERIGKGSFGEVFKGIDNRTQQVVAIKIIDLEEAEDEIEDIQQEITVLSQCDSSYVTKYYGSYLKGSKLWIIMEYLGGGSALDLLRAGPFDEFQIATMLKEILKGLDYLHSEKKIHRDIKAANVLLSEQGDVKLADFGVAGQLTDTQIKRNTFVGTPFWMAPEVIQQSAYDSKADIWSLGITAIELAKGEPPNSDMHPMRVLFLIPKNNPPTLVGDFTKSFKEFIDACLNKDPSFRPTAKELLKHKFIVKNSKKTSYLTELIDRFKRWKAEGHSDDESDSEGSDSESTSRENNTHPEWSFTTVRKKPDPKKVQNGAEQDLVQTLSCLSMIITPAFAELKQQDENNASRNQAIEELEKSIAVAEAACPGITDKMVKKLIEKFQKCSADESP
Test [9] deals with Casein kinase I isoform alpha (Homo sapiens) (UniProt P48729). The test is described as follows: Inhibition of CK1 alpha K2 labeling site in human Huh-7 cells at 1 uM by KiNativ Profiling analysis relative to control. Format: cell-based.
Chain of Casein kinase I isoform alpha (Homo sapiens) (P48729 2-337 limits assumed): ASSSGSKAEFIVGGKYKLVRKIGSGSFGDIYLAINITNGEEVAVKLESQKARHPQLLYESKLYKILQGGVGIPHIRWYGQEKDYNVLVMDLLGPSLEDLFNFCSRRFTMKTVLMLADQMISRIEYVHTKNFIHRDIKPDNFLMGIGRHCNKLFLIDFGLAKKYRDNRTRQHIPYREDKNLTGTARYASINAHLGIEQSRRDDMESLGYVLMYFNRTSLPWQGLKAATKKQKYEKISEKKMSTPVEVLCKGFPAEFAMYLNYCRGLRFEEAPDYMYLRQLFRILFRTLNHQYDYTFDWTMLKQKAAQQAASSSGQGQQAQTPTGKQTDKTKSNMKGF
For test [10], the target named is T1, Inhibitor of nuclear factor kappa-B kinase subunit epsilon (Homo sapiens) (UniProt Q14164).
T1 sequence (whole entry): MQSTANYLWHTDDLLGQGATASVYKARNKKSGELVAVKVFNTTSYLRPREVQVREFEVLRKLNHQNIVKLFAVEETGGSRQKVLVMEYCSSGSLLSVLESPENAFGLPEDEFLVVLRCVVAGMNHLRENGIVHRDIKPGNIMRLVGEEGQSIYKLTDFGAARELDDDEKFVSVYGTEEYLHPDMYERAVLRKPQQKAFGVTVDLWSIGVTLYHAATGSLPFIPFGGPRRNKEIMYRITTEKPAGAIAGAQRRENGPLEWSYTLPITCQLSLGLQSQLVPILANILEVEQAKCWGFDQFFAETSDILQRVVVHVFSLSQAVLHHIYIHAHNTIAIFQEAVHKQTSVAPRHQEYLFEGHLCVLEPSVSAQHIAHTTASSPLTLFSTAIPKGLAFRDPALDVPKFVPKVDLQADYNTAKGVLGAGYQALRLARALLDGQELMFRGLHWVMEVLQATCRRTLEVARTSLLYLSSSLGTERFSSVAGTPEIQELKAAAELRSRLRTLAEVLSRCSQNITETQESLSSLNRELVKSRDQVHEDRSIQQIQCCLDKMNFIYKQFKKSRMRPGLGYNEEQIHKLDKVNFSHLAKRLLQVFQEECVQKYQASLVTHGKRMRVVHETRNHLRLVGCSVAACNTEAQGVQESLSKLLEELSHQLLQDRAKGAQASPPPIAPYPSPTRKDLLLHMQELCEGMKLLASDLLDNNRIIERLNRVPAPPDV
The test is described as follows: Inhibition of IKKe K2 labeling site in human Huh-7 cells at 1 uM by KiNativ Profiling analysis relative to control. Format: cell-based.

For test [11], the target named is T2, Phosphatidylinositol 5-phosphate 4-kinase type-2 gamma (Homo sapiens) (UniProt Q8TBX8).
T2 sequence (whole entry): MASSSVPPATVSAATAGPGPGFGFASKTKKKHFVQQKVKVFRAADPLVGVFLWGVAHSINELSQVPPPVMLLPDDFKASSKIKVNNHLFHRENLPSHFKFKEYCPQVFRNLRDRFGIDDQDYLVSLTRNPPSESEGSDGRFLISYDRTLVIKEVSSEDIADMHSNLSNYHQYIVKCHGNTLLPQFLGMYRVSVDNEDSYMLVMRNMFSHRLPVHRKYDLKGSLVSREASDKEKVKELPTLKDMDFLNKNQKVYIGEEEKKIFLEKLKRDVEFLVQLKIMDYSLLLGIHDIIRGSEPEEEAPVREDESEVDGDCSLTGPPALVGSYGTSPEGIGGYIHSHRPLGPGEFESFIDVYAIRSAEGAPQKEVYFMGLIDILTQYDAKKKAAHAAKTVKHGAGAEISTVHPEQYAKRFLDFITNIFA
The test is described as follows: Inhibition of PIP5K2C C2 labeling site in human Huh-7 cells at 1 uM by KiNativ Profiling analysis relative to control. Format: cell-based.

The target in test [12] is T3, NUAK family SNF1-like kinase 1 (Homo sapiens) (UniProt O60285).
T3 sequence (whole entry): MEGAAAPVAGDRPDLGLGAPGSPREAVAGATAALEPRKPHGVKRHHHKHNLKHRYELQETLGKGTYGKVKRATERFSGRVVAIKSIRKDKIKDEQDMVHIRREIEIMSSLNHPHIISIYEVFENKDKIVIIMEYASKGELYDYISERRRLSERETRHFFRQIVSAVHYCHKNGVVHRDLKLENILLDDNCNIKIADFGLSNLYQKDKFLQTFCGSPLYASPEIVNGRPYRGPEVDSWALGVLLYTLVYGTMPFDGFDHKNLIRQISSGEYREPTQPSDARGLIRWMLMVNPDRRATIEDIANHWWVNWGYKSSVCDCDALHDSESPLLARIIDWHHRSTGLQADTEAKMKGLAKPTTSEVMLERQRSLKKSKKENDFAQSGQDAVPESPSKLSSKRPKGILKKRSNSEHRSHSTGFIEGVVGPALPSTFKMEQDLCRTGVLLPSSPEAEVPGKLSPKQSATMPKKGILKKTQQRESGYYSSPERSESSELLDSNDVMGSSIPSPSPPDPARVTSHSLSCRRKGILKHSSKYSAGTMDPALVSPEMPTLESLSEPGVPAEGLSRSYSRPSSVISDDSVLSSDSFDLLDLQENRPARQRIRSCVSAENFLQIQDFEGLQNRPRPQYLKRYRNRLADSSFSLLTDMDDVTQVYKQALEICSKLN
The test is described as follows: Inhibition of NuaK1 Lys2 labeling site in human Huh-7 cells at 1 uM by KiNativ Profiling analysis relative to control. Format: cell-based.

Chain of Ribosomal protein S6 kinase alpha-2 (Homo sapiens) (Q15349 whole entry, the tested form may be a part): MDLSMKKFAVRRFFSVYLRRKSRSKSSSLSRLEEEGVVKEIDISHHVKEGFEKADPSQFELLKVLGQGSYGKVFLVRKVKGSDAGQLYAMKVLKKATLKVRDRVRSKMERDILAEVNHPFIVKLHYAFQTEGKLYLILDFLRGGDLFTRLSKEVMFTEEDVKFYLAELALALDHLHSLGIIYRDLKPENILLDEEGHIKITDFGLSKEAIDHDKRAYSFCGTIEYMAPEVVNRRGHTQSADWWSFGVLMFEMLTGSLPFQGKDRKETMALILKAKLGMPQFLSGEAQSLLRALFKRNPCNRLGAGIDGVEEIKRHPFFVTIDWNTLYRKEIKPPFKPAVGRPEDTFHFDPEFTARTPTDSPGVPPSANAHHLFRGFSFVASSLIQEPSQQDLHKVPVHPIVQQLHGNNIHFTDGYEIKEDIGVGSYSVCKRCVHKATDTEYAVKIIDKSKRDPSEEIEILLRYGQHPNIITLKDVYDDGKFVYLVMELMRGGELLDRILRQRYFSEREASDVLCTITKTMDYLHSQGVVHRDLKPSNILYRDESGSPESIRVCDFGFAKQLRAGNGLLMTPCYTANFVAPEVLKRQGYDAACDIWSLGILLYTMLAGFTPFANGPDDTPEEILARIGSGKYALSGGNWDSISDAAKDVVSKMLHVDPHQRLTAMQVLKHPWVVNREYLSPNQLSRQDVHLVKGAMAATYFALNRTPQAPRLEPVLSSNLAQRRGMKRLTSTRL
Chain of Myosin-IIIa (Homo sapiens) (Q8NEV4 whole entry): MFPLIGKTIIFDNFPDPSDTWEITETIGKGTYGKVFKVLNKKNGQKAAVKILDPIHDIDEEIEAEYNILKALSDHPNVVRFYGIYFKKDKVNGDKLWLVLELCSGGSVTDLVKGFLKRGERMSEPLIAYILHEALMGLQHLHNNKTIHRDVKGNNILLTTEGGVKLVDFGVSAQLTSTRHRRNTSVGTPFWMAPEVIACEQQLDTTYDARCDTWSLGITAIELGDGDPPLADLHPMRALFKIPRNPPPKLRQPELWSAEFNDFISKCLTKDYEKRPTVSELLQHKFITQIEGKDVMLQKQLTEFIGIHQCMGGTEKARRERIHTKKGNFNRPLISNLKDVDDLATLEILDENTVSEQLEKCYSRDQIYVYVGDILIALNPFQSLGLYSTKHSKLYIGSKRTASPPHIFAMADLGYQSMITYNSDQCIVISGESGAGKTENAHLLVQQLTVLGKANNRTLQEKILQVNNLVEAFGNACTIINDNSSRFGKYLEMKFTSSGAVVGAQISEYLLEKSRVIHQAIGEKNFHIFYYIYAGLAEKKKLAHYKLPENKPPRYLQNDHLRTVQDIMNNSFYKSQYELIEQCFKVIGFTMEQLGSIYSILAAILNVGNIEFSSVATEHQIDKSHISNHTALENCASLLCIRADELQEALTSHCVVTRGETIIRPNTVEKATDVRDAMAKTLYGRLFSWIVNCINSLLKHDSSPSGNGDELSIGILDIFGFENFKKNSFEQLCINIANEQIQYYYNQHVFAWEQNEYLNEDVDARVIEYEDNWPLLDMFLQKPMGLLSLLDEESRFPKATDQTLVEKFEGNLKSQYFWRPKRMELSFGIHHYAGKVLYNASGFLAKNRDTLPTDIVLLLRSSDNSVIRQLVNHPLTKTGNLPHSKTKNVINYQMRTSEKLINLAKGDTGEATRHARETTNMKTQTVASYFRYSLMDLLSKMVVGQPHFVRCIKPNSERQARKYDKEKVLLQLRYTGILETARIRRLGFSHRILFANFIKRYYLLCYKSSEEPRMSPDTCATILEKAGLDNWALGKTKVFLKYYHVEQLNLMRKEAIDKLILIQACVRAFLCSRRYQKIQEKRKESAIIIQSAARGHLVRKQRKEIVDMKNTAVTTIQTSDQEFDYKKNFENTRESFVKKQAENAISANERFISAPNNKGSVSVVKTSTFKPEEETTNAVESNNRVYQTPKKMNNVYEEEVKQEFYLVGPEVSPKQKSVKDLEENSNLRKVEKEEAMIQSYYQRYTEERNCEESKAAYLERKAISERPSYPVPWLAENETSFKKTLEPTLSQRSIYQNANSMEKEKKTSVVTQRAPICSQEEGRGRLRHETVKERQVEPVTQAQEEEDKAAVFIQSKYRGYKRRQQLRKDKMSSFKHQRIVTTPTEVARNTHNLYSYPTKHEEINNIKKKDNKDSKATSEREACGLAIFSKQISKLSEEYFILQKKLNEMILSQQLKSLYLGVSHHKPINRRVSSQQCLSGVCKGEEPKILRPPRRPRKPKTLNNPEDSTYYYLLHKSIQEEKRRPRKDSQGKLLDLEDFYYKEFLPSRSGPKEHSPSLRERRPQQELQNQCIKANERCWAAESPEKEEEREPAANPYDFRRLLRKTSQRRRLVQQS
Chain of Aurora kinase B (Homo sapiens) (Q96GD4 whole entry): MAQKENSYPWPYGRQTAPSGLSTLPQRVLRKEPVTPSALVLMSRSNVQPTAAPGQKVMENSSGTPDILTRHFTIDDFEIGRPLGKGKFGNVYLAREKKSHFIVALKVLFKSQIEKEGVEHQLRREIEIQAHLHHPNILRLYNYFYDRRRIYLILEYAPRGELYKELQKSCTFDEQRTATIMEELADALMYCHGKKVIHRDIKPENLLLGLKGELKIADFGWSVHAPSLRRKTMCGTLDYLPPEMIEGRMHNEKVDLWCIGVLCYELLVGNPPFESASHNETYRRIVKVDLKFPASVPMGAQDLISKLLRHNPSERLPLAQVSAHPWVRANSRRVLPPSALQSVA

As for `CCN1CCN(Cc2ccc(NC(=O)c3ccc(C)c(/C=C/c4cnc5[nH]ccc5c4OC)c3)cc2C(F)(F)F)CC1`, the results for the inhibition in [1], in [2] and in test [3] were 100%, 65% and 84%, respectively.
Regarding `CCN1CCN(Cc2ccc(NC(=O)c3ccc(C)c(Oc4ccnc5[nH]ccc45)c3)cc2C(F)(F)F)CC1`, the inhibition entry in test [4], in test [5] and in test [6] was “inactive” throughout. Also, the inhibition in [7] was 14.4%; in test [8] it was 25.3%; in test [9], 2.9%; in test [10], 17.7%; in [11], 1.3%.
In test [12], `CNc1cc(Oc2cc(C(=O)Nc3cc(N4CCN(C)CC4)cc(C(F)(F)F)c3)ccc2C)ncn1` displayed an inhibition of 20.5%.
